Consider 17 compounds from ChEMBL document CHEMBL3580662, “(R)-2-Phenylpyrrolidine Substituted Imidazopyridazines: A New Class of Potent and Selective Pan-TRK Inhibitors” (ACS Med Chem Lett, 2015).

A short description of data set [1]: Cytotoxicity against wild type mouse BA/F3 cells assessed as inhibition of cell proliferation after 48 hrs by luciferase reporter gene assay in presence of recombinant mouse IL3. Format: functional, cell-based. The conditions noted are these: BaF3, 48 h. In outline:
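Parental wild-type Ba/F3 cells grown with IL-3; proliferation assay, IC50 in μM.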

A short description of data set [2]: Plasma clearance in Sprague-Dawley rat at 3 mg/kg, iv and 10 mg/kg, po. The data set is classed as ADME, organism-based. In short, it runs like this:
(§1)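 Male Sprague–Dawley rats dosed intravenously at 3 mg/kg and orally at 10 mg/kg, each as a solution in 75% PEG300/25% D5W. Plasma sampled for clearance, Vss, T1/2, oral AUC, Cmax and oral bioavailability F(%).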

Data set [3] can be described thus: Volume of distribution at steady state in Sprague-Dawley rat at 3 mg/kg, iv and 10 mg/kg, po. Format: ADME, organism-based. The conditions noted are these: in vivo, read-out: Vdss. In outline:
as §1

The nature of data set [4]: Half life in Sprague-Dawley rat at 3 mg/kg, iv and 10 mg/kg, po. The data set is classed as ADME, organism-based. The note with it: in vivo. In short, it runs like this:
as §1

Data set [5] in a line: AUC in Sprague-Dawley rat at 10 mg/kg, po. Format: ADME, organism-based. The note with it: in vivo. In short, it runs like this:
as §1

Data set [6] can be described thus: Cmax in Sprague-Dawley rat at 10 mg/kg, po. The data set is classed as ADME, organism-based. Set-up: dose 10 mg/kg, route oral. The note with it: in vivo. In short, it runs like this:
as §1

Data set [7] in a line: Oral bioavailability in Sprague-Dawley rat at 10 mg/kg. The conditions noted are these: in vivo. The data set is classed as ADME, organism-based. In short, it runs like this: as §1
In data set [8] the test system is Rattus norvegicus. Nature of the data set: Plasma clearance in Sprague-Dawley rat at 3 mg/kg, iv and 10 mg/kg, po relative to hepatic blood flow. The data set is classed as ADME, organism-based. The conditions noted are these: in vivo.
Data set [9] in a line: Ratio of AUC in brain to AUC in plasma of Balb/C mouse at 20 mg/kg, po. The data set is classed as ADME, organism-based. The conditions noted are these: brain and plasma, read-out: Ratio AUC.
The nature of data set [10]: Ratio of Cmax in brain to Cmax in plasma of Balb/C mouse at 20 mg/kg, po. Format: ADME, organism-based. The conditions noted are these: brain and plasma, read-out: BPR.
Data set [11] deals with Tyrosine-protein kinase JAK2 (Homo sapiens, UniProt O60674). Nature of the data set: Inhibition of Tel-fused JAK2 (unknown origin) expressed in mouse BA/F3 cells after 48 hrs by luciferase reporter gene assay in absence of recombinant mouse IL3. Format: cell-based. The conditions noted are these: baf3. For orientation: Reporter assays use an easily measured gene product as a stand-in for the process of interest.
Sequence of Tyrosine-protein kinase JAK2 (O60674 whole entry, looked up, the tested form may be a part): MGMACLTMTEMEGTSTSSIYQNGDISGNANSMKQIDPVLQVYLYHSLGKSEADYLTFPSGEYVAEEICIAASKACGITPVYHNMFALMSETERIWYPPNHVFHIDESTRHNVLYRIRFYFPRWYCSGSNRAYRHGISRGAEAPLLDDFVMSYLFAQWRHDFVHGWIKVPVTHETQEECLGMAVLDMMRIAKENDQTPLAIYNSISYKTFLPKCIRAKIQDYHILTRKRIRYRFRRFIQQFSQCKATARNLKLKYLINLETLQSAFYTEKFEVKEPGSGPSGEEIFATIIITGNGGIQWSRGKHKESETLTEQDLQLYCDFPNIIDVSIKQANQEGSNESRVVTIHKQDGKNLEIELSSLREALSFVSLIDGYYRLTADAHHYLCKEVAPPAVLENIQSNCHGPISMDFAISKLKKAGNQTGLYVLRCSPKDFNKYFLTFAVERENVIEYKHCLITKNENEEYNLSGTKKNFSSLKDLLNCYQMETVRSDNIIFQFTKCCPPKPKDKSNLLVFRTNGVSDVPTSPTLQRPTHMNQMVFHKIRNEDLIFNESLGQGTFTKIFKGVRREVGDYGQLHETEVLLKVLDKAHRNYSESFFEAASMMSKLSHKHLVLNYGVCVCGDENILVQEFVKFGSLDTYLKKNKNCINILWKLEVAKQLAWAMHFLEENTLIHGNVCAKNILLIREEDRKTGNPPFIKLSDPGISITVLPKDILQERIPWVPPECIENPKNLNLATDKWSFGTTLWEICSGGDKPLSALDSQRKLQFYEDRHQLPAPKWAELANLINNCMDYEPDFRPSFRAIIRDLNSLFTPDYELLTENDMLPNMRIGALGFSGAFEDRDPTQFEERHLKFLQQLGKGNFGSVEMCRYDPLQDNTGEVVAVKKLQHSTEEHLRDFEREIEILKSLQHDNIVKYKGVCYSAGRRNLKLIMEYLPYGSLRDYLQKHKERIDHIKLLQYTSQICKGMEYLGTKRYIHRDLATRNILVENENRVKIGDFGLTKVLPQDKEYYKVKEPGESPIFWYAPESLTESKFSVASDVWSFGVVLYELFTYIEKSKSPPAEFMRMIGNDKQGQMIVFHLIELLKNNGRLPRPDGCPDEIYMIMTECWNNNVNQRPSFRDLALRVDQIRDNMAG

Data set [12] in a line: Plasma clearance in Wistar rat at 3 mg/kg, iv and 10 mg/kg, po. Format: ADME, organism-based. In short, it runs like this: (§2)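 Male Wistar rats given 3 mg/kg IV and 10 mg/kg PO, formulated as a solution in 75% PEG300/25% D5W. Plasma PK parameters derived: CL, Vss, T1/2, AUC and Cmax after oral dosing, and F(%).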
Data set [13] is described as follows: Volume of distribution at steady state in Wistar rat at 3 mg/kg, iv and 10 mg/kg, po. The note with it: in vivo, read-out: Vdss. The data set is classed as ADME, organism-based. In outline:
as §2

Data set [14] in a line: Half life in Wistar rat at 3 mg/kg, iv and 10 mg/kg, po. The note with it: in vivo. Format: ADME, organism-based. In outline:
as §2

The nature of data set [15]: AUC in Wistar rat at 10 mg/kg, po. The data set is classed as ADME, organism-based. The conditions noted are these: in vivo. In outline:
as §2

Data set [16] can be described thus: Cmax in Wistar rat at 10 mg/kg, po. Set-up: dose 10 mg/kg, route oral. The conditions noted are these: in vivo. Format: ADME, organism-based. In short, it runs like this: as §2
Data set [17] in a line: Oral bioavailability in Wistar rat at 10 mg/kg. The note with it: in vivo. The data set is classed as ADME, organism-based. In short, it runs like this:
as §2

In data set [18] the test system is Rattus norvegicus. Briefly: Plasma clearance in Wistar rat at 3 mg/kg, iv and 10 mg/kg, po relative to hepatic blood flow. Format: ADME, organism-based. The note with it: in vivo.
Data set [19] has as its system KM12. Nature of the data set: Antitumor activity against human KM12 cells xenografted in CRL RNU nude rat assessed as induction of tumor regression at 50 mg/kg, po bid administered for 14 days relative to vehicle-treated control. The data set is classed as functional. In outline: (§3)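 Female CRL RNU nude rats transplanted with KM12 tumor tissue; dosing started 10 days postimplant, twice daily for 14 days at 6.25, 12.5, 25 or 50 mg/kg alongside vehicle. Efficacy read as tumor volume.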

For data set [20], the system named is KM12. Briefly: Antitumor activity against human KM12 cells xenografted in po dosed CRL RNU nude rat assessed as tumor growth inhibition administered as bid for 14 days. Format: functional, organism-based. In short, it runs like this:
as §3

Data set [21] concerns Rattus norvegicus. Nature of the data set: Toxicity in CRL RNU nude rat xenografted with human KM12 cells assessed as increase in body weight at 25 to 50 mg/kg, po bid administered for 14 days measured on day 14 post last dose. The conditions noted are these: in vivo, 336 h. The data set is classed as organism-based. For orientation: In xenograft studies the graft and the host belong to different species.

The target in data set [22] is BDNF/NT-3 growth factors receptor (Homo sapiens, UniProt Q16620). Briefly: Inhibition of TRKB (unknown origin) by scintillation proximity assay. In outline: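 TRKB biochemical inhibition measured by scintillation proximity assay; IC50 reported.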
Sequence of BDNF/NT-3 growth factors receptor (Q16620 whole entry): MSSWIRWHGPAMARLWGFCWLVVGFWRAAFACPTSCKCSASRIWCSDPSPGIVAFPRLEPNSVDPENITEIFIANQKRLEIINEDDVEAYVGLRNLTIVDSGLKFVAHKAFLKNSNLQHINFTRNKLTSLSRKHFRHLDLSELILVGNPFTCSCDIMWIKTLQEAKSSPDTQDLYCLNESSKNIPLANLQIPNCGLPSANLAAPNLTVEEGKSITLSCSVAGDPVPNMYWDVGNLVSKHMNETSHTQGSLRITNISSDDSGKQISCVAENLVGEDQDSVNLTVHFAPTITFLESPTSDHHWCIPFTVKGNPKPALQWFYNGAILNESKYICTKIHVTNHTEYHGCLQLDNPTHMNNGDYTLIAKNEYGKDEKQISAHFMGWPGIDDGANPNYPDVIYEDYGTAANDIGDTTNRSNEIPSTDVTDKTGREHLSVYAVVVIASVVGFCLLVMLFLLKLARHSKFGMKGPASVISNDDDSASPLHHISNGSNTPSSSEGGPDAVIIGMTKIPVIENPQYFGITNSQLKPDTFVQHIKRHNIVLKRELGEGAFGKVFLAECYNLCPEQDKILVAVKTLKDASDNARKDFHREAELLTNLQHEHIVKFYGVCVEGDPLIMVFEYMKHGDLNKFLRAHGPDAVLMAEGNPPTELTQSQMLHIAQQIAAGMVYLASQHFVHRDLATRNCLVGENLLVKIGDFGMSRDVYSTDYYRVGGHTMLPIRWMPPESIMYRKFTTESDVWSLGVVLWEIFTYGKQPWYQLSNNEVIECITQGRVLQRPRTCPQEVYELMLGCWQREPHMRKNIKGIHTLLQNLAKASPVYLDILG

For `N#Cc1ccc(-c2cnc3ccc(N4CCC[C@@H]4c4cccc(F)c4)nn23)cc1`, the IC50 in [1] is above 10 µM.

For the compound `N#Cc1ccc(-c2cnc3ccc(N4CCC[C@H]4c4cccc(F)c4)nn23)cc1`, the IC50 in data set [1] is 9.23 µM.

With `O=C(O)CN1CCN(c2cc(-c3cnc4ccc(N5CCC[C@@H]5c5cccc(F)c5)nn34)ccn2)CC1`, the IC50 worked out at 4.79 µM in data set [1] and 2.7 µM in [11]. Also, the clearance in data set [2] was determined as 45.5 mL/min/kg. The Vd in data set [3] stood at 2.4 L/kg. Besides, the half-life in data set [4] is 54 min. The compound further gave an AUC in [5] of 1.9 µM·h. In addition, in [6], the Cmax was found to be 250 nM. In [7], this compound registered a bioavailability of 26%. Besides, the CL with Rattus norvegicus [8] is 82%. In addition, the Kp in data set [9] and in [10] was 0.8 each time.

With `OC1CCN(c2cc(-c3cnc4ccc(N5CCC[C@@H]5c5cccc(F)c5)nn34)ccn2)CC1`, the results for the IC50 in data set [1] and in data set [11] were 5.91 µM and 5.6 µM, respectively. Also, in data set [12], the clearance came out at 45.2 mL/min/kg. The Vd in [13] was determined as 4.9 L/kg. The compound also gave a half-life in [14] of 96 min. In [15], this compound came in with an AUC of 1.88 µM·h. The same compound came in with a peak concentration (Cmax) in [16] of 215 nM. The compound further registered a bioavailability in data set [17] of 27%. In addition, in the data set on Rattus norvegicus [18], the CL came out at 82%. For the same compound, the Kp in [9] and in [10] was 0.2 throughout. In addition, the Activity is recorded as 20% in the data set with KM12 [19] and “Toxic” with Rattus norvegicus [21]. The TGI entry in the data set with KM12 [20] was “Dose-dependent effect”.

As for `N#Cc1ccc(-c2cnc3ccc(N4CCCC4c4cccc(F)c4)nn23)cc1` (racemic), the IC50 in [1] is above 10 µM.

For the compound `N#Cc1ccc(-c2cnc3ccc(N4CCCCC4c4cccc(F)c4)nn23)cc1` (racemic), the IC50 in data set [1] was above 10 µM.

In the case of `O=C(Nc1ccc(-c2cnc3ccc(NCc4cccc(F)c4)nn23)cc1)C1CCOCC1`, in data set [1], the IC50 was 3 µM.

For `OC1CCN(c2cccc(-c3cnc4ccc(N5CCC[C@@H]5c5cccc(F)c5)nn34)n2)CC1`, the half-inhibitory concentration (IC50) in [1] is above 10 µM. The clearance in data set [2] was determined as 56.9 mL/min/kg. Besides, in data set [3], the Vd stood at 2.3 L/kg. Further, the half-life in data set [4] was 49.8 min. Also, the AUC in data set [5] was 0.659 µM·h. This compound also showed a Cmax in [6] of 110 nM. This compound had a bioavailability in data set [7] of 10%. The CL in the data set with Rattus norvegicus [8] was 100%.

For `COc1ccccc1CNc1ccc2ncc(-c3ccc(C#N)cc3)n2n1`, the IC50 in data set [1] was found to be 1.01 µM.

With `N#Cc1cccc(-c2cnc3ccc(NCc4ccccc4)nn23)c1`, the IC50 in data set [1] is above 10 µM.

For the compound `N#Cc1ccc(-c2cnc3ccc(N4CCOCC4c4cccc(F)c4)nn23)cc1` (racemic), in [1], the IC50 is above 10 µM.

In the case of `OCc1ccc(-c2cnc3ccc(NCc4cccc(F)c4)nn23)cc1`, in [1], the IC50 came out at 1.92 µM.

On to `N#Cc1ccc(-c2cnc3ccc(NCc4cccc(F)c4)nn23)cc1`, for which, in data set [1], the IC50 was 3.92 µM.

For `NS(=O)(=O)c1ccc(-c2cnc3ccc(NCc4cccc(F)c4)nn23)cc1`, the IC50 in [1] turned out to be 2.53 µM.

In the case of `CN(Cc1ccccc1)c1ccc2ncc(-c3ccc(C#N)cc3)n2n1`, the IC50 in [1] came out at 5.89 µM.

Consider `Fc1cccc([C@H]2CCCN2c2ccc3ncc(-c4ccccn4)n3n2)c1`, for which the IC50 in data set [1] was above 10 µM; in data set [11], 6.7 µM.

`N#Cc1ccc(-c2cnc3ccc(NCc4ccccc4)nn23)cc1`: the IC50 turned out to be 0.083 µM in [22], 7.13 µM in [1] and 4.7 µM in data set [11].

As a reminder, the IC50 is the point on the concentration scale where inhibition reaches its midpoint. One may read the half-life as the time needed for the level to fall by half in the phase considered. The low end stands for rapid decline, the high end for slow decline. In general, AUC refers to the area under the concentration-time curve, a measure of exposure. A low value points to less exposure. Usually Cmax stands for the highest concentration seen after dosing. As usually defined, the bioavailability is the share of a dose that reaches the circulation, judged against a reference dose that is usually intravenous. The low end stands for little systemic uptake, the high end for much systemic uptake.
